# APJ ag = agonists of human apelin receptor APJ, primary screen, CHO-K1 cells, PathHunter beta-arrestin, luminescence. 0% DMSO wells, 100% apelin. activation, % at 20 µM. P35414. actives 0.11% (n = 330,000);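 active means activation more than six SD over the plate average, tested at 20 µM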;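 further: 0% = DMSO alone and 100% = apelin-13 at 10 nM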
#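 Incubation: overnight seeding, 90 min compound at 25 °C, 1 h detection; test system: PathHunter CHO-K1 APJ (AGTRL-1) beta-arrestin reporter cells; amount: 1000 cells/well; doses: one dose, 20 µM compound, 1% DMSO; measured by: beta-gal luminescence; measure: agonist-driven arrestin binding to APJ; benchmarks: negative DMSO alone, positive Apelin-13 at 10 nM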
# CCR6 antagonist = CCR6 receptor antagonists, primary screen, cell-based, CHO-K1, luminescence, beta-arrestin, uHTS | CHO-K1 CCR6 PathHunter beta-arrestin, CCL20-stimulated | inhibition, % at 20 µM | actives 0.49% (n = 340,000) | AID 493098, 2011;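 active means compounds whose inhibition of the agonist-driven luminescence signal at 20 µM reaches about 50%, limit read from the data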;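 further: cells stimulated with CCL20 at 14 nM final; plate controls were DMSO with CCL20 for no effect and DMSO without agonist for full effect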
# APJ antag = antagonists of human apelin receptor APJ, primary screen, CHO-K1 cells, beta-arrestin complementation, luminescence; P35414; inhibition, % at 20 µM; actives 0.32% (n = 330,000);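 active means inhibition above about 40% at 20 µM, limit read from the data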;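 further: cells challenged with 10 nM apelin-13 agonist together with compound; plate controls were apelin-13 plus DMSO wells for no effect and DMSO wells lacking apelin-13 for full effect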
# CXCR6 block = CXCR6 receptor inhibitors, primary screen, cell-based, beta-arrestin, luminescence, CHO-K1 PathHunter, 1536-well; inhibition, % at 20 µM; actives 0.36% (n = 360,000); AID 602244, 2012; in the data active means inhibition above about 34%, passing the limit was not always enough;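 further: antagonist mode with CXCL16 agonist at 10 nM final; 0% = 10 nM CXCL16 with DMSO and 100% = unstimulated wells without agonist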
# EBI2 antag = EBI2 receptor antagonists, beta-arrestin recruitment, primary screen, cell-based, luminescence, 7a,25-OHC stimulation, uHTS; AID 651636, 2012; inhibition, % at 5 µM; 7a,25-OHC stimulated; actives 0.81% (n = 360,000); G-protein coupled receptor 183 (Homo sapiens), P32249; in the data active means inhibition above about 38%;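 further: enzyme fragment complementation signal reports receptor beta-arrestin coupling in cells; 0% = agonist plus DMSO wells and 100% = wells without agonist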
# Target sequence (P32249 whole entry, looked up, the tested form may be a part): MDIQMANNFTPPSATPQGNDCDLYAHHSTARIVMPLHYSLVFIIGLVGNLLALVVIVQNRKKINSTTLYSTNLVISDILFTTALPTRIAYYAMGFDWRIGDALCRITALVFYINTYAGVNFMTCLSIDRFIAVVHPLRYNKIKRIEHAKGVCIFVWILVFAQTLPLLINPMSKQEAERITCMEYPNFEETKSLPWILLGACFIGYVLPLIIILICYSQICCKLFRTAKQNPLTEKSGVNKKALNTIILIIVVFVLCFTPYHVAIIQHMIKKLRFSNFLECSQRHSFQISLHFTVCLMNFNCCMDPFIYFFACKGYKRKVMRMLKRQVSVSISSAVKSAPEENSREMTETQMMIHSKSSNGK
# EBI2 antag conf = EBI2 antagonist hit retest, beta-arrestin, confirmation, cell-based, single concentration, luminescence, 7a,25-OHC stimulation; shares compounds with EBI2 antag; 7a,25-OHC antagonism; inhibition, % at 5 µM; actives 29% (n = 2,400); AID 651997, 2013;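 active means inhibition of at least 50%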
# EBI2 agonist = EBI2 agonist activity of antagonist hits, confirmation, counter-screen for EBI2 antagonist project, cell-based, single concentration, agonist mode, luminescence; EBI2-expressing cells, 60 min; 0% vehicle, 100% 7α,25-dihydroxycholesterol control; activation, % at 5 µM; shares compounds with EBI2 antag; 2,400 tested, under 10 active;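 active means activation of at least 50%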
# bGal counter = E. coli beta-galactosidase enzyme inhibition, confirmation, counter-screen for EBI2 antagonist project, biochemical, luminescence, single concentration. shares compounds with EBI2 antag. purified beta-galactosidase, luminescent Galacton Star, 15 min. inhibition, % at 5 µM. actives 1% (n = 2,400). AID 652176, 2013;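 active means replicate-average signal at least 3 plate SD below neutral wells, shown as high inhibition, flagging enzyme-inhibiting false positives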;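 further: 0% = DMSO wells with enzyme and 100% = wells lacking enzyme; higher means stronger loss of beta-gal luminescence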
# The depositor's hits bear a star; . = no result shown. An excerpt weighted towards active compounds, which were near 1.5% of everything screened.
SMILES,APJ ag,CCR6 antagonist,APJ antag,CXCR6 block,EBI2 antag,EBI2 antag conf,EBI2 agonist,bGal counter
CCCCCCN1C[C@@H](n2cc(COC(=O)c3ccccc3)nn2)[C@H](O)C[C@@H]1c1ccccc1,.,.,.,6,4,.,.,.
CN(C)c1ncnc2c1ncn2[C@H]1CN(Cc2ccc(F)cc2)C[C@@H](CO)O1,.,.,.,-10,3,.,.,.
O=C(Nc1nc(-c2cccs2)cs1)c1ccc(S(=O)(=O)N2CCCCC2)cc1,-6,20,15,4,42*,14,1,8
COC(=O)/C=C/c1cnc[nH]1,8,2,8,-1,2,.,.,.
Cc1cccc(C)c1N(CC(=O)Nc1cc(Cl)ccc1Oc1ccccc1)S(C)(=O)=O,-1,12,16,5,47*,12,0,8
Cc1cccc(NC(=O)c2ccc(OC3CSC3)cc2)c1,-3,1,3,-14,55*,48,2,-3
COc1ccc(Cc2c(C3CCCCC3)nc3cc(C)c(Br)c(C)n23)c(C)c1,.,.,.,1,-6,.,.,.
Cc1ccc(C(=O)CCS(=O)(=O)c2ccc(Br)cc2)cc1,-5,1,9,7,-8,.,.,.
CCOC(=O)N1CCN(C(=O)/C=C/c2ccc(C(C)(C)C)cc2)CC1,-1,11,-9,-4,62*,53*,1,8
N#Cc1ccc(C23CC4(C2)[C@H](CN(Cc2cccnc2)[C@@H]4c2ccccc2)C3c2ccccc2)cc1 (some centres not stated),1,10,-56,-4,72*,30,-1,-5
CCCc1c(-c2cccc(Br)c2)ncn1Cc1ccccc1OC,.,.,.,1,17,.,.,.
CCOC(=O)C1=CCN(S(=O)(=O)c2ccc(Cl)cc2)C1c1ccccc1 (configuration not stated),.,.,.,2,16,.,.,.
O=C(Nc1ccc(F)c(Cl)c1)c1cc(C2CCCCN2C(=O)c2cccs2)on1 (configuration not stated),.,.,.,10,16,.,.,.
COc1ccc2cc(C(=O)N3CCN(c4ccccc4OC)CC3)[nH]c2c1,-4,-10,10,-13,74*,49,2,4
Cc1ccc2nsnc2c1NC(=O)CCl,-3,-5,6,-1,-6,.,.,.
CCc1nc2ccc(C(=O)NCCOc3ccc(OC)cc3)cn2c1N(C)Cc1ccc(N(C)C)cc1,.,.,.,16,49*,23,-1,-8
CCOc1ccc2nc(COC(=O)c3ccco3)c(C(C)=O)[n+]([O-])c2c1,0,-8,7,-14,1,.,.,.
CC(C)c1ccc(NC2CCCN(C(=O)C3=NN(C)C(=O)CC3)C2)cc1 (configuration not stated),-9,13,17,-10,-11,.,.,.
O=C1c2cccc3c([N+](=O)[O-])ccc(c23)C(=O)N1CCc1ccccn1,1,-8,-68,-10,75*,41,0,8
COc1ccc(/C=N/NC(=O)Nc2cccc3nsnc23)c(OC)c1,1,-2,-1,-6,53*,28,1,5

# Compound activity from PubChem.
